ChEMBL document CHEMBL4689842, “EUbOPEN Chemogenomics Library wave 1” (2021)
“And” between values parts separate entries of the source, which are not always exact repeats. Identical values can stand only once.

System: HEK-293T
Experiment: Multiplex assay against HEK293T;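 as to Population Tubulin-Different-Phenotype (%): share of the cells with healthy nuclei that show this phenotype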
Type: toxicity, cell-based
Conditions: human
Method in brief: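 Per cents of healthy-nucleus cells form the tubulin, mitochondrial-mass and membrane-permeability phenotype values. Live cells were stained at seeding with Hoechst33342, BioTracker Green Microtubule Cytoskeleton Dye, MitoTracker Red and Annexin V Alexa Fluor 680. After compound addition they were imaged on a CQ1 microscope at 37°C and 5% CO2, and CellPathfinder machine-learning gating split them into Hoechst high-intensity objects or normal cells, normal cells into healthy, pyknosed or fragmented nuclei, and pyknosed cells into mitotic or apoptotic.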

[1] = 12 h, 1 µM, compound concentration 1 uM, replicate 1
[2] = 12 h, 1 µM, compound concentration 1 uM, replicate 2
[3] = 12 h, 10 µM, compound concentration 10 uM, replicate 1
[4] = 12 h, 10 µM, compound concentration 10 uM, replicate 2
[5] = 24 h, 1 µM, compound concentration 1 uM, replicate 1
[6] = 24 h, 1 µM, compound concentration 1 uM, replicate 2
[7] = 24 h, 10 µM, compound concentration 10 uM, replicate 1
[8] = 24 h, 10 µM, compound concentration 10 uM, replicate 2
[9] = 48 h, 1 µM, compound concentration 1 uM, replicate 1
[10] = 48 h, 1 µM, compound concentration 1 uM, replicate 2
[11] = 48 h, 10 µM, compound concentration 10 uM, replicate 1
[12] = 48 h, 10 µM, compound concentration 10 uM, replicate 2

## O=C(Nc1ccc(Cl)cc1)Nc1cccc(-c2cccc(N3CCCC3)n2)c1
[1]
  Population Apoptotic (%): 51%
  Population Fragmented Nuclei (%): 10%
  Population Hoechst High Intensity Objects (%): 12%
  Population Membrane Permeable-Phenotype (%): 2%
  Population Mitochondria Different-Phenotype (%): 63%
  Population Mitotic Cells (%): 48%
  Population Normal (%): 87%
  Population Pyknosed Nuclei (%): 45%
  Population Tubulin-Different-Phenotype (%): 46%
[2]
  Population Apoptotic (%): 17%
  Population Fragmented Nuclei (%): 5%
  Population Healthy Nuclei (%): 43%
  Population Hoechst High Intensity Objects (%): 5%
  Population Membrane Permeable-Phenotype (%): 16%
  Population Mitochondria Different-Phenotype (%): 6%
  Population Mitotic Cells (%): 82%
  Population Normal (%): 94%
  Population Pyknosed Nuclei (%): 51%
  Population Tubulin-Different-Phenotype (%): 17%
[3]
  Population Apoptotic (%): 85%
  Population Fragmented Nuclei (%): 31%
  Population Healthy Nuclei (%): 2%
  Population Hoechst High Intensity Objects (%): 32%
  Population Membrane Permeable-Phenotype (%): 66%
  Population Mitochondria Different-Phenotype (%): 0%
  Population Mitotic Cells (%): 14%
  Population Normal (%): 68%
  Population Pyknosed Nuclei (%): 65%
  Population Tubulin-Different-Phenotype (%): 33%
[4]
  Population Apoptotic (%): 46%
  Population Fragmented Nuclei (%): 7%
  Population Healthy Nuclei (%): 14%
  Population Hoechst High Intensity Objects (%): 9%
  Population Membrane Permeable-Phenotype (%): 70%
  Population Mitochondria Different-Phenotype (%): 10%
  Population Mitotic Cells (%): 53%
  Population Normal (%): 90%
  Population Pyknosed Nuclei (%): 78%
  Population Tubulin-Different-Phenotype (%): 60%
[5]
  Population Apoptotic (%): 49%
  Population Fragmented Nuclei (%): 9%
  Population Healthy Nuclei (%): 47%
  Population Hoechst High Intensity Objects (%): 11%
  Population Membrane Permeable-Phenotype (%): 9%
  Population Mitochondria Different-Phenotype (%): 38%
  Population Mitotic Cells (%): 50%
  Population Normal (%): 88%
  Population Pyknosed Nuclei (%): 43%
  Population Tubulin-Different-Phenotype (%): 37%
[6]
  Population Apoptotic (%): 9%
  Population Fragmented Nuclei (%): 8%
  Population Healthy Nuclei (%): 60%
  Population Hoechst High Intensity Objects (%): 3%
  Population Membrane Permeable-Phenotype (%): 24%
  Population Mitochondria Different-Phenotype (%): 2%
  Population Mitotic Cells (%): 90%
  Population Normal (%): 96%
  Population Pyknosed Nuclei (%): 30%
  Population Tubulin-Different-Phenotype (%): 28%
[7]
  Population Apoptotic (%): 85%
  Population Fragmented Nuclei (%): 43%
  Population Healthy Nuclei (%): 6%
  Population Hoechst High Intensity Objects (%): 45%
  Population Membrane Permeable-Phenotype (%): 0%
  Population Mitochondria Different-Phenotype (%): 50%
  Population Mitotic Cells (%): 14%
  Population Normal (%): 54%
  Population Pyknosed Nuclei (%): 50%
  Population Tubulin-Different-Phenotype (%): 66%
[8]
  Population Apoptotic (%): 56%
  Population Fragmented Nuclei (%): 8%
  Population Healthy Nuclei (%): 14%
  Population Hoechst High Intensity Objects (%): 30%
  Population Membrane Permeable-Phenotype (%): 43%
  Population Mitochondria Different-Phenotype (%): 12%
  Population Mitotic Cells (%): 43%
  Population Normal (%): 69%
  Population Pyknosed Nuclei (%): 76%
  Population Tubulin-Different-Phenotype (%): 56%
[9]
  Population Apoptotic (%): 47%
  Population Fragmented Nuclei (%): 11%
  Population Healthy Nuclei (%): 57%
  Population Hoechst High Intensity Objects (%): 9%
  Population Membrane Permeable-Phenotype (%): 5%
  Population Mitochondria Different-Phenotype (%): 14%
  Population Mitotic Cells (%): 52%
  Population Normal (%): 90%
  Population Pyknosed Nuclei (%): 30%
  Population Tubulin-Different-Phenotype (%): 38%
[10]
  Population Apoptotic (%): 7%
  Population Fragmented Nuclei (%): 5%
  Population Healthy Nuclei (%): 82%
  Population Hoechst High Intensity Objects (%): 2%
  Population Membrane Permeable-Phenotype (%): 26%
  Population Mitochondria Different-Phenotype (%): 0%
  Population Mitotic Cells (%): 92%
  Population Normal (%): 97%
  Population Pyknosed Nuclei (%): 11%
  Population Tubulin-Different-Phenotype (%): 19%
[11]
  Population Apoptotic (%): 80%
  Population Fragmented Nuclei (%): 61%
  Population Healthy Nuclei (%): 7%
  Population Hoechst High Intensity Objects (%): 40%
  Population Membrane Permeable-Phenotype (%): 25%
  Population Mitochondria Different-Phenotype (%): 50%
  Population Mitotic Cells (%): 19%
  Population Normal (%): 59%
  Population Pyknosed Nuclei (%): 30%
  Population Tubulin-Different-Phenotype (%): 87%
[12]
  Population Apoptotic (%): 52%
  Population Fragmented Nuclei (%): 22%
  Population Healthy Nuclei (%): 22%
  Population Hoechst High Intensity Objects (%): 26%
  Population Membrane Permeable-Phenotype (%): 72%
  Population Mitochondria Different-Phenotype (%): 6%
  Population Mitotic Cells (%): 47%
  Population Normal (%): 73%
  Population Pyknosed Nuclei (%): 54%
  Population Tubulin-Different-Phenotype (%): 79%

## CCN(CC)S(=O)(=O)Nc1cccc(-c2ccc3c(NC(=O)C4CC4)n[nH]c3c2)c1
[3]
  Population Apoptotic (%): 14% and 17%
  Population Fragmented Nuclei (%): 23% and 22%
  Population Healthy Nuclei (%): 31% and 60%
  Population Hoechst High Intensity Objects (%): 17% and 14%
  Population Membrane Permeable-Phenotype (%): 7% and 4%
  Population Mitochondria Different-Phenotype (%): 5% and 3%
  Population Mitotic Cells (%): 85% and 82%
  Population Normal (%): 82% and 85%
  Population Pyknosed Nuclei (%): 45% and 17%
  Population Tubulin-Different-Phenotype (%): 6% and 1%
  Total Cell Count: 531 and 471
[4]
  Population Apoptotic (%): 13% and 5%
  Population Healthy Nuclei (%): 76% and 84%
  Population Hoechst High Intensity Objects (%): 4% and 2%
  Population Membrane Permeable-Phenotype (%): 1% and 0%
  Population Mitotic Cells (%): 86% and 94%
  Population Normal (%): 95% and 97%
  Population Tubulin-Different-Phenotype (%): 10% and 4%
  Total Cell Count: 940 and 1848
[7]
  Population Apoptotic (%): 19% and 16%
  Population Fragmented Nuclei (%): 22% and 21%
  Population Healthy Nuclei (%): 34% and 70%
  Population Hoechst High Intensity Objects (%): 14% and 9%
  Population Membrane Permeable-Phenotype (%): 7% and 8%
  Population Mitotic Cells (%): 80% and 83%
  Population Normal (%): 85% and 90%
  Total Cell Count: 487 and 501
[8]
  Population Apoptotic (%): 4% and 8%
  Population Healthy Nuclei (%): 67% and 71%
  Population Hoechst High Intensity Objects (%): 4% and 6%
  Population Membrane Permeable-Phenotype (%): 2% and 1%
  Population Mitochondria Different-Phenotype (%): 22%
  Population Mitotic Cells (%): 95% and 91%
  Population Normal (%): 95% and 93%

## Cn1nc(C(F)(F)F)cc1-c1cnc(N2CCc3cc(S(=O)(=O)Nc4c(F)cc(Cl)cc4F)cc(N4CCCC4=O)c32)nc1 [TP-020]
[1]
  Population Apoptotic (%): 25%
  Population Fragmented Nuclei (%): 10%
  Population Healthy Nuclei (%): 71%
  Population Hoechst High Intensity Objects (%): 10%
  Population Membrane Permeable-Phenotype (%): 6%
  Population Mitochondria Different-Phenotype (%): 9%
  Population Mitotic Cells (%): 74%
  Population Normal (%): 89%
  Population Pyknosed Nuclei (%): 18%
  Population Tubulin-Different-Phenotype (%): 16%
  Total Cell Count: 692
[2]
  Population Apoptotic (%): 16%
  Population Fragmented Nuclei (%): 5%
  Population Healthy Nuclei (%): 89%
  Population Hoechst High Intensity Objects (%): 1%
  Population Membrane Permeable-Phenotype (%): 9%
  Population Mitochondria Different-Phenotype (%): 13%
  Population Mitotic Cells (%): 83%
  Population Normal (%): 98%
  Population Pyknosed Nuclei (%): 5%
  Population Tubulin-Different-Phenotype (%): 37%
  Total Cell Count: 1398
[3]
  Population Apoptotic (%): 17%
  Population Fragmented Nuclei (%): 14%
  Population Healthy Nuclei (%): 63%
  Population Hoechst High Intensity Objects (%): 11%
  Population Membrane Permeable-Phenotype (%): 2%
  Population Mitochondria Different-Phenotype (%): 2%
  Population Mitotic Cells (%): 82%
  Population Normal (%): 88%
  Population Pyknosed Nuclei (%): 21%
  Population Tubulin-Different-Phenotype (%): 3%
  Total Cell Count: 565
[4]
  Population Apoptotic (%): 4%
  Population Fragmented Nuclei (%): 9%
  Population Healthy Nuclei (%): 86%
  Population Hoechst High Intensity Objects (%): 1%
  Population Mitochondria Different-Phenotype (%): 5%
  Population Mitotic Cells (%): 95%
  Population Normal (%): 98%
  Population Pyknosed Nuclei (%): 4%
  Population Tubulin-Different-Phenotype (%): 5%
  Total Cell Count: 1658
[5]
  Population Apoptotic (%): 21%
  Population Fragmented Nuclei (%): 10%
  Population Hoechst High Intensity Objects (%): 7%
  Population Membrane Permeable-Phenotype (%): 12%
  Population Mitochondria Different-Phenotype (%): 8%
  Population Mitotic Cells (%): 78%
  Population Normal (%): 92%
  Population Pyknosed Nuclei (%): 8%
  Population Tubulin-Different-Phenotype (%): 31%
  Total Cell Count: 805
[6]
  Population Apoptotic (%): 6%
  Population Fragmented Nuclei (%): 12%
  Population Healthy Nuclei (%): 81%
  Population Hoechst High Intensity Objects (%): 1%
  Population Membrane Permeable-Phenotype (%): 13%
  Population Mitochondria Different-Phenotype (%): 6%
  Population Mitotic Cells (%): 93%
  Population Normal (%): 98%
  Population Pyknosed Nuclei (%): 5%
  Population Tubulin-Different-Phenotype (%): 47%
  Total Cell Count: 1839
[7]
  Population Apoptotic (%): 26%
  Population Fragmented Nuclei (%): 11%
  Population Healthy Nuclei (%): 77%
  Population Hoechst High Intensity Objects (%): 5%
  Population Membrane Permeable-Phenotype (%): 8%
  Population Mitochondria Different-Phenotype (%): 1%
  Population Mitotic Cells (%): 73%
  Population Normal (%): 94%
  Population Pyknosed Nuclei (%): 10%
  Population Tubulin-Different-Phenotype (%): 7%
  Total Cell Count: 670
[8]
  Population Apoptotic (%): 3%
  Population Fragmented Nuclei (%): 26%
  Population Healthy Nuclei (%): 71%
  Population Hoechst High Intensity Objects (%): 3%
  Population Membrane Permeable-Phenotype (%): 5%
  Population Mitochondria Different-Phenotype (%): 0%
  Population Mitotic Cells (%): 96%
  Population Normal (%): 96%
  Population Pyknosed Nuclei (%): 2%
  Population Tubulin-Different-Phenotype (%): 5%
  Total Cell Count: 2801
